Activity calls are given as the source filed them. The calls are words filed in the database; no cut-off is given here.
Key:
[1] = target: Amyloid-beta precursor protein (Homo sapiens) (UniProt P05067); experiment: Inhibition of amyloid beta (1 to 42) (unknown origin) aggregation assessed as increase in time of half-life of aggregation at 100 uM using compound dissolved in DMSO measured after 42 hrs by Thioflavin T fluorescence assay relative to control; parameters: scale not given: the % may be the effect or the level left
Outline: (§1)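 Aβ1-42 dissolved in 1% aqueous ammonia at 1 mM, diluted to 0.2 mM in 10 mM Tris-HCl, 100 mM NaCl pH 7.4 just before use. Final 10 µM peptide added to 40 µM ThT with compound (final DMSO 0.5% v/v), room temperature. Triplicate wells, ex/em 440/480 nm for 42 h, read 2–4 times on different days. t1/2 extension and plateau F reduction are computed as % of peptide-alone values.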

[2] = target: Amyloid-beta precursor protein (Homo sapiens) (UniProt P05067); experiment: Inhibition of amyloid beta (1 to 42) (unknown origin) aggregation assessed as increase in time of half-life of aggregation at 10 uM using compound dissolved in DMSO measured after 42 hrs by Thioflavin T fluorescence assay relative to control; parameters: scale not given: the % may be the effect or the level left; outline: as §1
[3] = target: Amyloid-beta precursor protein (Homo sapiens) (UniProt P05067); experiment: Inhibition of amyloid beta (1 to 42) (unknown origin) aggregation assessed as reduction in intensity of fluorescence plateau of aggregation at 100 uM using compound dissolved in DMSO measured after 42 hrs by Thioflavin T fluorescence assay relative to control; parameters: scale not given: the % may be the effect or the level left; outline: as §1
[4] = target: Amyloid-beta precursor protein (Homo sapiens) (UniProt P05067); experiment: Inhibition of amyloid beta (1 to 42) (unknown origin) aggregation assessed as reduction in intensity of fluorescence plateau of aggregation at 10 uM using compound dissolved in DMSO measured after 42 hrs by Thioflavin T fluorescence assay relative to control; parameters: scale not given: the % may be the effect or the level left; outline: as §1
[5] = target: Amyloid-beta precursor protein (Homo sapiens) (UniProt P05067); experiment: Inhibition of amyloid beta (1 to 42) (unknown origin) aggregation at 100 uM after 42 hrs by uranyl acetate staining based transmission electron microscopic method
Outline: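 Samples are prepared as for ThT: 10 µM Aβ1-42 in 10 mM Tris-HCl, 100 mM NaCl pH 7.4, ±100 µM compound, incubated 42 h. Aliquots adsorbed 2 min on 300-mesh carbon grids, washed, dried, negatively stained 45 s and imaged by TEM.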

[6] = target: Amyloid-beta precursor protein (Homo sapiens) (UniProt P05067); experiment: Inhibition of amyloid beta (1 to 42) (unknown origin) aggregation assessed as increase in time of half-life of aggregation at 100 uM using compound dissolved in water measured after 42 hrs by Thioflavin T fluorescence assay relative to control; parameters: scale not given: the % may be the effect or the level left
Outline: (§2)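 ThT kinetics of 10 µM Aβ1-42 (from 1 mM ammonia stock, diluted in 10 mM Tris-HCl, 100 mM NaCl, pH 7.4) with 40 µM ThT at room temperature. Compound is dissolved in water (0.5% v/v) rather than DMSO and used at 10:1 compound/peptide. Fluorescence 440/480 nm over 42 h. t1/2 and plateau F are expressed as % change versus peptide alone.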

[7] = target: Amyloid-beta precursor protein (Homo sapiens) (UniProt P05067); experiment: Inhibition of amyloid beta (1 to 42) (unknown origin) aggregation assessed as increase in time of half-life of aggregation at 1 uM using compound dissolved in DMSO measured after 42 hrs by Thioflavin T fluorescence assay relative to control; outline: as §1
[8] = target: Amyloid-beta precursor protein (Homo sapiens) (UniProt P05067); experiment: Inhibition of amyloid beta (1 to 42) (unknown origin) aggregation assessed as reduction in intensity of fluorescence plateau of aggregation at 100 uM using compound dissolved in water measured after 42 hrs by Thioflavin T fluorescence assay relative to control; parameters: scale not given: the % may be the effect or the level left; outline: as §2
[9] = target: Amyloid-beta precursor protein (Homo sapiens) (UniProt P05067); experiment: Inhibition of amyloid beta (1 to 42) (unknown origin) aggregation assessed as reduction in intensity of fluorescence plateau of aggregation at 1 uM using compound dissolved in DMSO measured after 42 hrs by Thioflavin T fluorescence assay relative to control; parameters: scale not given: the % may be the effect or the level left; outline: as §1
[10] = target: Amyloid-beta precursor protein (Homo sapiens) (UniProt P05067); experiment: Inhibition of amyloid beta (1 to 42) (unknown origin) aggregation at 1 to 100 uM treated immediately or 3 hrs after fibrillization kinetics by Thioflavin T fluorescence assay
Outline: (§3)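 Same ThT set-up (10 µM Aβ1-42, 40 µM ThT, Tris-HCl/NaCl pH 7.4, room temperature, 440/480 nm), except compound is added at the start of kinetics or 3, 19 or 44 h after it. Tested at 1:1 and 10:1 compound/peptide ratios.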

[11] = target: Amyloid-beta precursor protein (Homo sapiens) (UniProt P05067); experiment: Inhibition of amyloid beta (1 to 42) (unknown origin) aggregation at 1 to 100 uM treated at 19 to 44 hrs after fibrillization kinetics by Thioflavin T fluorescence assay; outline: as §3
[12] = target: Amyloid-beta precursor protein (Homo sapiens) (UniProt P05067); experiment: Inhibition of amyloid beta (1 to 42) (unknown origin) oligomerization assessed as amyloid beta monomer level at 100 uM after 6 hrs by capillary electrophoresis method (reference value: 4%); parameters: scale not given: the % may be the effect or the level left
Outline: (§4)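 Aβ1-42 reconstituted at 100 µM final in 20 mM phosphate pH 7.4 with 2.5% v/v DMSO (compound stock or control), compound at 10:1 ratio. Profiles taken at 0, 2, 6 and 12 h. CE in fused silica capillary, 80 mM phosphate pH 7.4, −30 kV, 20°C, UV 190 nm. Monomer peak area is related to that of peptide alone at 0 h.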

[13] = target: Amyloid-beta precursor protein (Homo sapiens) (UniProt P05067); experiment: Inhibition of amyloid beta (1 to 42) (unknown origin) oligomerization assessed as amyloid beta monomer level at 100 uM after 12 hrs by capillary electrophoresis method (reference value: 0%); parameters: scale not given: the % may be the effect or the level left; outline: as §4
[14] = target: Amyloid-beta precursor protein (Homo sapiens) (UniProt P05067); experiment: Inhibition of amyloid beta (1 to 42) (unknown origin) oligomerization assessed as increase in amyloid beta monomer level at 100 uM up to 2 hrs by capillary electrophoresis method; outline: as §4

Chain of Amyloid-beta precursor protein (Homo sapiens) (P05067 whole entry): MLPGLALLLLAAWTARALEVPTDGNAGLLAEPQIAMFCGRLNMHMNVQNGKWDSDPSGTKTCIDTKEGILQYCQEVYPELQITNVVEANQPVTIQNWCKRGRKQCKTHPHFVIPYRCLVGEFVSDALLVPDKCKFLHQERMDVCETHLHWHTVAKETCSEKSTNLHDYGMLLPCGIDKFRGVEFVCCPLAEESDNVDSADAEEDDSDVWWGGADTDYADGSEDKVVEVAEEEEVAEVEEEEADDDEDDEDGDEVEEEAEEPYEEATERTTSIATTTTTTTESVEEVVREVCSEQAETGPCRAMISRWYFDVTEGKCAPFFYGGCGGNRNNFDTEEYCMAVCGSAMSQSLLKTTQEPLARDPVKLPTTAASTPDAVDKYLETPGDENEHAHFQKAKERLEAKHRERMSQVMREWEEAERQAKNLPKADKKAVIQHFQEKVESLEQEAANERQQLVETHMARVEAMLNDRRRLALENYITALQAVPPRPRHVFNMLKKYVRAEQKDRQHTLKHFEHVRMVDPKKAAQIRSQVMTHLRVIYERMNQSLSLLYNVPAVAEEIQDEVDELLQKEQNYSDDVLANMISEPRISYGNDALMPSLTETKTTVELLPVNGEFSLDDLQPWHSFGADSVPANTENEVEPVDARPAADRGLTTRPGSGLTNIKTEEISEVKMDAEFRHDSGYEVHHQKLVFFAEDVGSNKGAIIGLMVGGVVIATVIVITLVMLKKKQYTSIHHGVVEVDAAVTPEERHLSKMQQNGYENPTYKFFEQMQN

Activity [1] | Activity [2] | Activity [3] | Activity [4] | inhibition [5] | Activity [6] [%] | Activity [7] | Activity [8] [%] | Activity [9] | inhibition [10] | inhibition [11] | Activity [12] [%] | Activity [13] [%] | inhibition [14] | Structure (SMILES)
29% | 13% | 43% | inactive |  |  |  |  |  |  |  |  |  |  | COc1ccc(NC(C)=O)cc1C(=O)NNC(=O)[C@H](CCCCN)NC(=O)[C@@H]1CCCN1[C@@H]1CN(C(=O)[C@@H](NC(=O)[C@H](C)N)C(C)C)CC[C@H]1NC(=O)OC(C)(C)C
inactive | inactive | inactive | inactive |  |  |  |  |  |  |  |  |  |  | COc1ccc(NC(C)=O)cc1C(=O)NNC(=O)[C@H](CCCCNC(=O)OCc1ccccc1)NC(=O)[C@@H]1CCCN1[C@@H]1CN(C(=O)[C@@H](NC(=O)[C@H](C)NC(=O)OC(C)(C)C)C(C)C)CC[C@H]1NS(=O)(=O)c1ccc(C)cc1
56% | 27% | 54% | inactive | Active |  |  |  |  |  |  |  |  |  | COc1ccc(NC(C)=O)cc1C(=O)NNC(=O)[C@H](CCCCN)NC(=O)[C@@H]1CCCN1[C@@H]1CN(C(=O)[C@@H](NC(=O)[C@H](C)N)C(C)C)CC[C@H]1NS(=O)(=O)c1ccc(N)cc1
inactive | inactive | 18% | inactive |  |  |  |  |  |  |  |  |  |  | COc1ccc(NC(C)=O)cc1C(=O)NNC(=O)[C@H](CCCCN)NC(=O)[C@@H]1CCCN1[C@@H]1CN(C(=O)[C@@H](NC(=O)[C@H](C)N)C(C)C)CC[C@H]1N
30% | inactive | 32% | inactive |  | 58 | inactive | 35 | inactive |  |  |  |  |  | COc1ccc(NC(C)=O)cc1C(=O)NNC(=O)[C@H](CCCCN)NC(=O)[C@@H]1CCCN1[C@@H]1CN(C(=O)[C@@H](NC(=O)[C@H](C)NC(=O)[C@@H](N)C(C)C)C(C)C)CC[C@H]1NS(=O)(=O)c1ccc(C)cc1
inactive | inactive | 23% | inactive |  |  |  |  |  |  |  |  |  |  | COC(=O)[C@@H]1CCCN1[C@@H]1CNCC[C@H]1NS(=O)(=O)c1ccc(C)cc1
76% | 36% | 66% | 38% | Active | 96 | inactive | 81 | 38% | Active | inactive | 49 | 31 | inactive | COc1ccc(NC(C)=O)cc1C(=O)NNC(=O)[C@H](CCCCN)NC(=O)[C@@H]1CCCN1[C@@H]1CN(C(=O)[C@@H](NC(=O)[C@H](C)N)C(C)C)CC[C@H]1NS(=O)(=O)c1ccc(C)cc1
inactive | inactive | 97% | 90% |  |  |  |  |  |  |  |  |  |  | CSCC[C@H](NC(=O)[C@H](CC(C)C)NC(=O)CN)C(=O)N[C@H](C(=O)NCC(=O)N1CC[C@@H](NS(=O)(=O)c2ccc(C)cc2)[C@H](N2CCC[C@H]2C(=O)N[C@@H](CCCCN)C(=O)N[C@@H](CC(C)C)C(=O)N[C@H](C(=O)N[C@@H](Cc2ccccc2)C(=O)N[C@@H](Cc2ccccc2)C(N)=O)C(C)C)C1)C(C)C
59% | 23% | inactive | inactive |  |  |  |  |  |  |  |  |  |  | COc1ccc(NC(C)=O)cc1C(=O)NNC(=O)[C@H](CCCCN)NC(=O)[C@@H]1CCCN1[C@@H]1CN(C(=O)[C@@H](NC(=O)[C@H](C)NC(=O)OC(C)(C)C)C(C)C)CC[C@H]1NS(=O)(=O)c1ccc(C)cc1

— ChEMBL document CHEMBL4152277, “Structure-activity relationships of β-hairpin mimics as modulators of amyloid β-peptide aggregation” (Eur J Med Chem, 2018)
